Laboratory results taken from the RNAGym collection of RNA variant scans (doi:10.1002/anie.201605470).

B1: Osa-1-4 twister ribozyme (parent)
chain: CCGCCUAACACUGCCAAUGCCGGUCCCAAGCCCGGAUAAAAGUGGAGGGGGCGG

Variants of: B1
Experiment: self-cleavage, relative activity (ratio to wild type); higher = more cleavage; co-transcriptional
Outline: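 The 48 positions downstream of the cleavage site in a 54-nucleotide Oryza sativa twister ribozyme template were synthesised at 97 % wild-type base and 1 % of each other base. The template was transcribed in vitro at 37 °C for 2 h, with self-cleavage allowed during transcription. Reads with or without upstream sequence after deep sequencing marked cleavage status, and relative activity is fraction cleaved normalised to wild type.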

Variant	self-cleavage
C27G G45C	0.03
C27G G45U	0.02
C27U G42C	0.07
C27U G42A	0.08
C27U G42U	0.03
C26U G13A	0.05
C26U G13C	0.02
C26U G13U	0.03
C26U G23U	0.04
C26U G23A	0.15
C26U G23C	0.04
C26G U18A	0.09
C26G U18G	0.13
C26G U18C	0.1
C27U G22U	0.06
C27U G22C	0.03
C27U G22A	0.12
C27A U37C	0.32
C27A U37G	0.42
C27A U37A	0.26
C27A G47C	0.36
C27A G47U	0.83
C27A G47A	0.24
C27A G23U	0.04

Variant	self-cleavage
C27A G23A	0.06
C27A G23C	0.03
C27U G19U	0.05
C27U G19A	0.08
C27U G19C	0.04
C26U C32U	0.09
C26U C32A	0.06
C26U C32G	0.27
C27U C32A	0.04
C27U C32U	0.06
C27U C32G	0.05
C27A U12G	0.11
C27A U12C	0.06
C27A U12A	0.07
C27U G45A	0.05
C27U G45C	0.04
C27U G45U	0.04
C27A G53C	0.05
C27A G53U	0.06
C27A G53A	0.09
C26G G50U	0.09
C26G G50C	0.09
C26G G50A	0.1
C27A G35C	0.07

Variant	self-cleavage
C27A G35A	0.39
C27A G35U	0.16
C26G U24C	0.04
C26G U24A	0.04
C26G U24G	0.02
C26U G50A	0.92
C26U G50U	0.52
C26U G50C	0.26
C26U C31A	0.05
C26U C31U	0.16
C26U C31G	0.07
C27G G44U	0.05
C27G G44A	0.06
C27G G44C	0.08
C27G G53U	0.03
C27G G53C	0.02
C27G G53A	0.06
C27A G48U	0.04
C27A G48A	0.04
C27A G48C	0.05
C26U U12A	0.2
C26U U12G	0.23
C26U U12C	0.09
C26U C9U	0.55

Variant	self-cleavage
C26U C9A	0.26
C26U C9G	0.24
C27A	0.37
C27G	0.13
C27U	0.33
C27A G19A	0.09
C27A G19C	0.03
C27A G19U	0.04
C27A G44C	0.14
C27A G44U	0.14
C27A G44A	0.1
C27G G35C	0.04
C27G G35U	0.1
C27G G35A	0.12
C27A C32U	0.06
C27A C32G	0.06
C27A C32A	0.09
C27U G23U	0.03
C27U G23C	0.03
C27U G23A	0.07
C26U U43C	0.14
C26U U43A	0.32
C26U U43G	0.15
C26U G49U	0.06

Variant	self-cleavage
C26U G49C	0.06
C26U G49A	0.06
C27A G34A	0.18
C27A G34U	0.17
C27A G34C	0.09
C27A U43C	0.1
C27A U43A	0.1
C27A U43G	0.15
C27A U18C	0.26
C27A U18A	0.27
C27A U18G	0.34
C27U G13U	0.01
C27U G13C	0.01
C27U G13A	0.04
C27A G22C	0.03
C27A G22U	0.06
C27A G22A	0.1
C27G U37G	0.16
C27G U37C	0.1
C27G U37A	0.08
C27G U12A	0.05
C27G U12G	0.06
C27G U12C	0.05
C27A C9A	0.09

Variant	self-cleavage
C27A C9U	0.07
C27A C9G	0.1
C26U G19U	0.05
C26U G19A	0.14
C26U G19C	0.04
C27G C9A	0.03
C27G C9U	0.05
C27G C9G	0.07
C26G U43G	0.07
C26G U43A	0.09
C26G U43C	0.07
C27U C33G	0.05
C27U C33U	0.13
C27U C33A	0.05
C27G G51C	0.02
C27G G51U	0.04
C27G G51A	0.05
C26U G53C	0.08
C26U G53U	0.11
C26U G53A	0.22
C27G U24C	0.04
C27G U24G	0.02
C27G U24A	0.03
C26G G51U	0.06

Variant	self-cleavage
C26G G51C	0.05
C26G G51A	0.1
C27A C33G	0.04
C27A C33U	0.1
C27A C33A	0.09
C26G U37A	0.09
C26G U37G	0.1
C26G U37C	0.1
C27U G34U	0.15
C27U G34A	0.18
C27U G34C	0.08
C27G C52G	0.14
C27G C52A	0.08
C27G C52U	0.16
C27U G30A	0.02
C27U G30U	0.05
C27U G30C	0.02
C27G G19A	0.06
C27G G19U	0.04
C27G G19C	0.03
C26U G42A	0.13
C26U G42U	0.04
C26U G42C	0.1
